Assay results taken from ChEMBL document CHEMBL1134785, “Synthesis and biological evaluation of prostaglandin-F alkylphosphinic acid derivatives as bone anabolic agents for the treatment of osteoporosis” (J Med Chem, 2001).

Experiments:
Prostacyclin receptor = Prostacyclin receptor (Homo sapiens, UniProt P43119); assay: In vitro binding at prostanoid IP receptor using [3H]iloprost as radioligand
In short: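 Receptors stably expressed in CHO cells, collected 4-5 days after seeding. Membranes made by lysis (Tris, EDTA, protease inhibitors) and 100000g pellet, then resuspended at 1 mg protein/mL in TME. Radioligands at 5 nM: [3H]PGE2 for EP2/EP3/EP4, [3H]Iloprost for IP, [3H]SQ-29548 for TP. Competition binding with filtration and counting.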

[1] = biological target: T1, Prostaglandin E2 receptor EP1 subtype (Homo sapiens, UniProt P34995); assay: In vitro binding at EP1 human prostaglandin receptor using [3H]PGE-2 as radioligand
T1 sequence (P34995 whole entry): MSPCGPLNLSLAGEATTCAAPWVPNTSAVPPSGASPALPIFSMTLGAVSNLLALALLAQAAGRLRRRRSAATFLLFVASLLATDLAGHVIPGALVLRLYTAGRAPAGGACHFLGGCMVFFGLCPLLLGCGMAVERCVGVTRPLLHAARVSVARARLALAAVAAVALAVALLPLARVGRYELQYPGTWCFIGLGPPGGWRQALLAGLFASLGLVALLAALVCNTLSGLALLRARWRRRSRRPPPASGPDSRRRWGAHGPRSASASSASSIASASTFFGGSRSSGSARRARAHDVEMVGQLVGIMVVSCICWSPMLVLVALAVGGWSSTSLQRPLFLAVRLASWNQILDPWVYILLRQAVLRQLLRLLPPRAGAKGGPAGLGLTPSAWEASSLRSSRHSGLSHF
In short: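 hEP1 transiently expressed in COS-7 cells by the hFP transfection and membrane protocol, with membranes in TME buffer pH 6.0. Competition binding used 5 nM [3H]PGE2, 1 h at 23 °C, filtration and scintillation counting.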

Rattus norvegicus [2] = assay: Bone formation rate/bone volume (%/year)bone measured Histomorphometrically after a dose of 30 ug/kg in proximal tibial metaphysis; type: functional; conditions: at 30 µg/kg
Rattus norvegicus [3] = assay: Mineralizing surface/bone surface(%) measured Histomorphometrically after a dose of 30 ug/kg in proximal tibial metaphysis; type: functional
In short: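 Ovariectomized six-month-old rats, 6-8 per group, were dosed subcutaneously once daily at 0.01–3.0 mg/kg for 60 days, starting 60 days after surgery. Vehicle was acetate-buffered saline, methylcellulose and polyoxyethylenesorbitan monooleate. Labels were xylenol orange 90 mg/kg pretreatment and calcein 10 mg/kg at 14 and 4 days before necropsy. Histomorphometry covered the proximal tibial metaphysis, 1–4 mm distal to the growth plate–metaphyseal junction. ANOVA/LSD versus vehicle.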

Rattus norvegicus [4] = assay: Bone formation rate/bone volume (%/year)bone measured Histomorphometrically after a dose of 10 ug/kg in proximal tibial metaphysis; type: functional; conditions: at 10 µg/kg
Rattus norvegicus [5] = assay: Bone formation rate/bone volume (%/year) bone measured histomorphometrically after a dose of 1000 ug/kg in proximal tibial metaphysis; type: functional; conditions: at 1000 µg/kg
Rattus norvegicus [6] = assay: Bone formation rate/tissue volume (%/year)bone measured Histomorphometrically after a dose of 10 ug/kg in proximal tibial metaphysis; type: functional; conditions: at 10 µg/kg
Rattus norvegicus [7] = assay: Derived trabecular thickness (um) measured using micro Computed Tomography(CT) after a dose of 1000 ug/kg in Vertebral Bone; type: functional, Trabecula
In short: (§1)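 Micro-CT of the fifth lumbar vertebra, measuring cancellous bone volume and architecture. Rats were 6 months old, OVX 60 days before treatment, then dosed daily for 60 days. Test-agent doses were 10–3000 µg/kg, given as a once-daily subcutaneous injection; 6 mg/kg/day was given to the positive-control group. Groups were compared with vehicle by ANOVA plus LSD test.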

Rattus norvegicus [8] = assay: Directly measured thickness(um) using micro Computed Tomography(CT) after a dose of 100 ug/kg in Vertebral Bone; type: functional; in short: as §1
Rattus norvegicus [9] = assay: Derived trabecular thickness (um) measured using micro Computed Tomography(CT) after a dose of 30 ug/kg in Vertebral Bone; type: functional, Trabecula; in short: as §1
Rattus norvegicus [10] = assay: Trabecular no (mm)measured Histomorphometrically after a dose of 1000 ug/kg in proximal tibial metaphysis; type: functional, Trabecula
In short: (§2)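 Six-month-old rats were ovariectomized, and 60 days later daily subcutaneous dosing began for 60 days, with vehicle of acetate-buffered saline, methylcellulose and polysorbate. Xylenol orange (90 mg/kg) labelled bone pre-treatment and calcein (10 mg/kg) 14 and 4 days pre-sacrifice. Histomorphometry covered the proximal tibial metaphysis 1-4 mm distal to the growth plate-metaphyseal junction. Groups were 6-8 rats, compared by ANOVA/LSD vs vehicle.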

Rattus norvegicus [11] = assay: Trabecular no (mm)measured Histomorphometrically after a dose of 300 ug/kg in proximal tibial metaphysis; type: functional, Trabecula; in short: as §2
Rattus norvegicus [12] = assay: Derived trabecular thickness (um) measured using micro Computed Tomography(CT) after a dose of 3000 ug/kg in Vertebral Bone; type: functional, Trabecula; in short: as §1

Chain of Prostacyclin receptor (P43119 whole entry): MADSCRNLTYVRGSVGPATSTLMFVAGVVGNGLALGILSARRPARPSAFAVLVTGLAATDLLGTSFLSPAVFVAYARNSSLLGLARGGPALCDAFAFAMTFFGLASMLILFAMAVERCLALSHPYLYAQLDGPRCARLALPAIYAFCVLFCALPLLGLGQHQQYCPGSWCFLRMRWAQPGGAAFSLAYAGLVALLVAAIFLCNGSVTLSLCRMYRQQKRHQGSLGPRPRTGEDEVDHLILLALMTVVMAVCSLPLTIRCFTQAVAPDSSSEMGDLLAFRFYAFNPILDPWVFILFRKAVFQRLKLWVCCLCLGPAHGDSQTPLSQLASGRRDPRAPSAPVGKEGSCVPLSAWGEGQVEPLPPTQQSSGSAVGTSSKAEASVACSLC

Work on `CP(=O)(O)CCC/C=C\C[C@@H]1[C@@H](/C=C/[C@@H](O)COc2ccccc2)[C@H](O)C[C@@H]1O` yielded an IC50 (Prostacyclin receptor) of over 10 µM, an IC50 [1] of over 10 µM and an Activity (Rattus norvegicus [2]) of 495.65%. For the same compound, the Activity (Rattus norvegicus [3]) was 30.59%, the Activity (Rattus norvegicus [4]) was 498.01% and the Activity (Rattus norvegicus [5]) was 251.82%. For the same compound, the Activity (Rattus norvegicus [6]) was 9.81%, the Derived trabecular thickness (Rattus norvegicus [7]) was 80.6 µm and the Directly measured thickness (Rattus norvegicus [8]) was 127 µm. The Derived trabecular thickness (Rattus norvegicus [9]) was 77.8 µm, the Trabecular no. (Rattus norvegicus [10]) was 1.64 1/mm and the Trabecular no. (Rattus norvegicus [11]) was 1.27 1/mm. It also gave a Derived trabecular thickness (Rattus norvegicus [12]) of 83.8 µm.
